High-throughput results (PubChem)
Most compounds without a hit are left out; they make up all but 0.89% or so of the library.
Arr AP2 block – blocks beta-arrestin peptide binding to AP2 adaptin; FITC-arrestin peptide / GST-AP2 beads, flow cytometry; AP2 beta2 appendage carries R879A mutation; inhibition, % at 10 µM; hit rate 0.31% among 340,000;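 active = inhibition above a set limit, near 3 SD of compounds lacking own fluorescence, cut at about 54% in these data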;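 note: plate controls were DMSO wells for no effect and 5 µM unlabelled arrestin peptide for full effect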
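System: GST-AP2 R879A glutathione beads | Also added: FITC-arrestin peptide, 50 nM | Times: 12 min plus 1 h, RT | Signal: Bead flow cytometry, FITC channel | Buffer or medium: PBS with 0.05% Tween 20 and 0.1% BSA | Read-out basis: Percent drop in bead-associated FITC signal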
MIN6 prolif – induces beta-cell replication in MIN6 cells; MIN6 cells proliferation, ATPlite luminescence, 48 h; cells starved in 0.2% serum; 100% = growth in 10% serum; hit rate 0.29% among 330,000; AID 2380; proliferation, % at 10 µM;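 active = compounds whose signal lies at least 3.5 SD above the mean of all wells on their plate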;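 note: 0% = DMSO-treated cells in low-serum medium and 100% = 10% serum control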
XiGFP reactiv – activators of X-chromosome reactivation in mouse fibroblasts. XiGFP mouse fibroblasts, % GFP-positive cells imaging, 3 d; cells co-treated with 5-aza-dC sensitizer; scaled so ellipticine positive control = 100%. hit rate 0.055% among 360,000. AID 743238. activation, % at 7.58 µM;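 active = mean normalized replicate activation at least 10% and every replicate at or above 10%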;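 note: 0% = median of on-plate neutral control wells and 100% = ellipticine 6 µM median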
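Schedule: 3 d treatment, 15 min room-temperature fixation; system: 68-5-11 XiGFP fibroblast line; buffer or medium: DMEM plus 5-aza-dC sensitizer; control set: ellipticine 6 µM positive control; compound: one concentration, pinned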
NTR1 ag – agonists of human neurotensin receptor NTR1; P30989; NTR1-U2OS beta-arrestin-GFP spot imaging, agonist mode; activation, % at 20 µM; hit rate 0.17% among 330,000; AID 493036;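 active = activation at or above 40% of the spot to cytoplasm intensity ratio, with at least 20 cells analyzed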;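 note: 0% = DMSO without peptide and 100% = 100 nM NTR1 peptide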
Target sequence (P30989 whole entry, looked up): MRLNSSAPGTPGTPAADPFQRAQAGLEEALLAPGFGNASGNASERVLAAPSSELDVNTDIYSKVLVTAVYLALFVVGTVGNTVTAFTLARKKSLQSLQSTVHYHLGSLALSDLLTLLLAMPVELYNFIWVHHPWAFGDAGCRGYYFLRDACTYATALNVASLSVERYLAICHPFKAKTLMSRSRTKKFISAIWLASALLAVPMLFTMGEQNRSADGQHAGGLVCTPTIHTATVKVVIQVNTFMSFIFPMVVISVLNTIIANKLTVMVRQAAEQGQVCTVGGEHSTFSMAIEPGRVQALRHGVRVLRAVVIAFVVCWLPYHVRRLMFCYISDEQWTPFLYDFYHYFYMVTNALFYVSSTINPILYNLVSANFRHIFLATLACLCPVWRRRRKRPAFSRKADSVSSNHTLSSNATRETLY
T cell HTS – T cell immune modulation candidate; response (vesicle binding), % at 7 µM; AID 2052; hit rate 0.068% among 330,000; 2C CD8+ T cell-vesicle binding, flow cytometry; hits give low values;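 active = response, share of CD8 T cells binding vesicles, and their 90th percentile fluorescence all below set limits, cut at about 80% in these data, passing the limit was not always enough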;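 note: values below 100% mean blocked vesicle binding to the CD8+ T cells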
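incubation = binding step 1.5 h, 37 °C, antibody labelling 20 min, ice | test system = 2C mouse CD8+ T cells | read-out basis = percent CD8+ FL2 mean versus row control | controls = Peptide-free naked vesicles (low) and QL9 vesicles with 0.7% DMSO vehicle (high) | detection = flow cytometry of vesicle-bound cells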
V-ATPase pHluor – regulators of yeast V-ATPase proton transport. response, % at 10 µM. S. cerevisiae, pHLuorin cytosolic pH fluorescence. hit rate 0.37% among 350,000; in the data active = response mostly above about 7.3%, no sharp cut-off; inactive = mostly below about 5.4%; note: actives read high
Arr AP2 CP1 – human beta-arrestin and AP2 interaction inhibition, cherry pick | shares compounds with Arr AP2 block | GST-AP2 beads, FITC arrestin peptide binding, flow cytometry; GST-fused beta2-adaptin appendage, R879A mutant | inhibition, % at 10 µM | hit rate 2% among 1,300 | AID 504908;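 active = inhibition above a set limit, roughly 3 SD of non-fluorescent compound noise, cut at about 38% in these data; inactive = inhibition at or below that limit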;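 note: loss of bead fluorescence from 50 nM FITC arrestin peptide bound to appendage; 0% = negative control wells and 100% = excess unlabelled arrestin peptide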
GST GSH counter – disrupts GST binding to glutathione beads, arrestin-AP2 artifact; GST-fluorescein binding to GSH beads, fluorescence, counter-screen; shares compounds with Arr AP2 block; hit rate 2% among 1,300; AID 588338; inhibition, % at 10 µM;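 active = inhibition above 50%, about 3 SD of the inhibition seen with non-fluorescent compounds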;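 note: fluorescein maleimide labelled GST captured on 4 micron glutathione beads; higher means more loss of bead fluorescence from quenching or blocked binding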
Starred values were filed as active, the others as inactive; i = inactive; . = no result given.

SMILES	Arr AP2 block	MIN6 prolif	XiGFP reactiv	NTR1 ag	T cell HTS	V-ATPase pHluor	Arr AP2 CP1	GST GSH counter
CCCNC(=O)Nc1ccc2c(c1)OC[C@H](C)N(CC1CCCC1)C[C@@H](C)[C@@H](OC)CN(C)C2=O	.	.	0	.	.	.	.	.
CCOC(=O)c1sc(=S)n(-c2ccc(Cl)cc2)c1C	3	-2	.	1	358	0	.	.
CCOC(=O)c1c(N)sc2c1CCC(C)C2 (centres undefined)	-3	-3	.	-1	162	2	.	.
CC(=O)Nc1ccc(S(=O)(=O)N2c3ccccc3NC(=O)CC2C)c(Cl)c1 (centres undefined)	54*	-3	0	-1	210	7	-18	-1
CCn1nc(NS(=O)(=O)c2ccccc2)c2cc3cc(C)ccc3nc21	62*	-3	0	0	274	-4	3	2
O=C(NCCN1CCOCC1)C1CCC(=O)N1Cc1ccc(F)cc1 (centres undefined)	-2	-2	.	1	432	0	-5	1
COc1ccc(CN2CC3(C2)CN(C(=O)CN(C)C)[C@H](CO)c2[nH]c4cc(OC)ccc4c23)cc1	.	.	0	.	.	.	.	.
COc1ccc(/C=N/Nc2ccc([N+](=O)[O-])cc2S(=O)(=O)N2CCN(C)CC2)cc1	102*	0	0	-1	108	3	18	-4
C[C@H](CO)N1C[C@H](C)[C@@H](CN(C)S(C)(=O)=O)Oc2ccc(NC(=O)Cn3cnnn3)cc2CC1=O	.	.	0	.	.	.	.	.
CC(C)(C)c1ccc(C(=O)NCC(=O)NNC(=O)c2ccccc2O)cc1	77*	-2	0	1	196	2	-9	4
CCn1c(C)nc2cc(C(=O)NNC(=O)Nc3cccc(Cl)c3)ccc21	-3	-3	0	0	245	2	.	.
CC(C)(O)C#Cc1ccc(C(=O)N2CCCC(CNS(=O)(=O)c3cccs3)C2)o1 (centres undefined)	61*	-3	0	0	463	-1	-9	3
COc1ccc(C2CC(=O)Oc3cc(O)cc(O)c32)cc1 (centres undefined)	1	3	.	-2	369	6	.	.
Cc1ccccc1CN1CCC(N2CCC(C(=O)NCC3CCCO3)CC2)CC1 (centres undefined)	65*	-2	0	0	334	-2	-2	-5
CC(C)NC(=O)Nc1ccc2c(c1)C(=O)N(C)C[C@@H](C)[C@@H](CN(C)C)O2	.	.	0	.	.	.	.	.
N#Cc1nc(-c2ccco2)oc1NCc1ccc(F)cc1	72*	0	.	0	194	0	-8	-3
Cc1ccc(S(=O)(=O)N(C)C[C@H]2OCCCC[C@H](C)Oc3ccc(NC(=O)CCCN(C)C)cc3C(=O)N([C@H](C)CO)C[C@@H]2C)cc1	.	.	0	.	.	.	.	.
COc1ccc2c3c([nH]c2c1)[C@@H](CO)N(Cc1ccccc1)CC31CN(C(=O)c2ccccn2)C1	.	.	0	.	.	.	.	.
Cc1ccc(S(=O)(=O)Nc2cccc3c2O[C@@H](CN(C)S(=O)(=O)c2ccc(Cl)cc2)[C@H](C)CN([C@@H](C)CO)C3=O)cc1	.	.	-1	.	.	.	.	.
O=C(NC(=S)Nc1ccc(N2CCOCC2)cc1)c1cccs1	60*	-1	-1	1	225	-1	-4	3
CCOC(=O)CNC(=O)Cc1ccc(Cl)cc1	39	2	0	1	504	0	.	.
O=C(CCCC(=O)Nc1cccnc1)Nc1cccnc1	82*	2	.	-2	239	3	-8	.
COc1ccc(Nc2nc(N/N=C/c3ccc(N(C)C)cc3)nc(C)c2[N+](=O)[O-])cc1	103*	1	.	12	0	-6	3	0
O=C(Nc1cc(Cl)ccc1Oc1ccccc1)c1ccc(F)cc1	61*	0	0	-1	261	-1	-8	-10
